Measurements: article PMC7004521 (Cancer Science, 2019)
Read-outs that look alike come from different tables or passages of the source.

Key:
[1] = Dose-limiting toxicities, MTD and RP2D determination; type: in vivo, human
Plasma pharmacokinetics = type: in vivo, human
Method in brief: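 Capsules (100–600 mg bid) or tablets (400 mg bid) were given orally. In escalation, plasma was drawn pre-dose and at 0.5, 1, 2, 4, 6 and 8 h on cycle 1 days 1 and 15, plus pre-dose on C1D2, C1D16, C2D1 and C3D1. In expansion, non-NSCLC patients had the C1D15 profile plus pre-dose samples. Analysis was validated LC-MS/MS (LLOQ 1 ng/mL) with noncompartmental parameters.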

p‐MET = p‐MET immunohistochemistry in paired tumor biopsies; type: in vivo, human; details: 450 mg bid capsule, cycle 1 day 15, one advanced CRC patient
[2] = End of treatment / discontinuation reasons; type: in vivo, human; details: dose‐expansion part, six of 38 patients
MET‐dependent tumors = details: tolerable doses; animal models incl. NSCLC, HCC, GBM; cited from earlier work
advanced solid tumors = details: Japanese patients with advanced solid tumors; cited from earlier work
MET [3] = details: biochemical assays; cited from earlier work
MET [4] = details: cellular assays; cited from earlier work
other kinases = details: large panels of biochemical and binding assays; cited from earlier work
c‐MET phosphorylation = details: read-out: EC90 (90% inhibition of c‐MET phosphorylation); total concentration; c‐MET‐dependent mouse tumor models; cited from earlier work

## CNC(=O)c1ccc(-c2cnc3ncc(Cc4ccc5ncccc5c4)n3n2)cc1F [capmatinib]
[1]; 600 mg bid dose level, dose‐escalation phase
  posterior probability of excessive toxicity (BLRM): 20.1%
[1]; up to 600 mg bid capsules
  MTD: not reached
Plasma pharmacokinetics; 400 mg bid tablets
  drug accumulation following multiple doses: Limited drug accumulation
Plasma pharmacokinetics; Cycle 1 Day 15, 100 mg bid n=3
  Racc (accumulation ratio), Mean (SD): 1.54 (0.786)
Plasma pharmacokinetics; Cycle 1 Day 15, 200 mg bid n=5
  Racc (accumulation ratio), Mean (SD): 1.36 (0.869)
Plasma pharmacokinetics; Cycle 1 Day 15, 250 mg bid n=3
  Racc (accumulation ratio), Mean (SD): 1.08 (0.443)
Plasma pharmacokinetics; Cycle 1 Day 15, 350 mg bid n=3
  Racc (accumulation ratio), Mean (SD): 1.38 (0.614)
Plasma pharmacokinetics; Cycle 1 Day 15, 400 mg bid tablet n=5
  Racc (accumulation ratio), Mean (SD): 1.09 (0.408)
Plasma pharmacokinetics; Cycle 1 Day 15, 450 mg bid n=5
  Racc (accumulation ratio), Mean (SD): 2.36 (1.75)
Plasma pharmacokinetics; Cycle 1 Day 15, 600 mg bid n=15
  Racc (accumulation ratio), Mean (SD): 2.07 (0.848)
Plasma pharmacokinetics; capsules
  drug accumulation ratio following multiple doses: one‐ to twofold
Plasma pharmacokinetics; capsules 450 and 600 mg bid
  drug accumulation following multiple doses: ca. twofold
Plasma pharmacokinetics; capsules, 100 to 600 mg bid
  dose proportionality of steady‐state AUCtau and Cmax: generally dose proportional
Plasma pharmacokinetics; steady state
  mean exposure, tablet 400 mg bid versus capsules 600 mg bid: comparable mean exposure
Plasma pharmacokinetics; steady state, Cycle 1 Day 15, 200 mg bid n=5
  Cmax, Mean (SD): 2500 (856) ng/mL
Plasma pharmacokinetics; steady state, Cycle 1 Day 15, 250 mg bid n=3
  Tmax, Median: 1.00 h
Plasma pharmacokinetics; steady state, Cycle 1 Day 15, 400 mg bid tablet n=8
  Tmax, Median: 2.02 h
p‐MET
  p‐MET H‐score (IHC) on treatment: 2
[2]
  patients discontinued as a result of AE: 16%
MET‐dependent tumors
  effect on MET‐dependent tumors: regression of MET‐dependent tumors
Advanced solid tumors
  best overall response stable disease: 18.2%
MET [3]
  IC50: 0.13 nM
MET [4]
  IC50: ~1 nM
Other kinases
  selectivity versus other kinases: highly selective versus other kinases
c‐MET phosphorylation
  EC90: ~71 nM
